Source: publication PMC7944986 (Journal for Immunotherapy of Cancer, 2021)
“Also recorded” adds a separate entry of the source.

What was measured:
Type in all cases: in vivo, human
[1] = Steady-state galunisertib plasma pharmacokinetics; details: for AUC / Cmax: human, plasma, oral, geometric mean (CV %), steady state; for AUC: AUC(0-tau)
[2] = system: patients with recurrent or refractory metastatic pancreatic cancer; assay: Dose finding, modified 3+3; details: co-administered with durvalumab 1500 mg Q4W; days 1–14 of a 28-day cycle
In short: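 Oral galunisertib was given on days 1–14 in escalating cohorts of 50 mg once daily, then 50, 80 or 150 mg twice daily, with durvalumab infused IV over 60 min. Cohorts of three expanded to six after one DLT in cycle 1 (28 days). DLT criteria: grade 4 haematological AE, febrile neutropenia, grade 3–4 irAE or non-haematological AE, <75% planned dose, or >2-week delay. MTD: DLT in <2 of six; otherwise RP2D = maximum study dose.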

[3] = Durvalumab immunogenicity; details: durvalumab 1500 mg Q4W in combination with galunisertib

Compound	Time to maximum plasma concentration (mean concentration versus time profiles) ([1]; galunisertib 50, 80, and 150 mg two times per day)	AUC ([1]; tau=12 hours, galunisertib 50 mg two times per day + durvalumab 1500 mg Q4W)	AUC ([1]; tau=12 hours, galunisertib 80 mg two times per day + durvalumab 1500 mg Q4W)	AUC ([1]; tau=12 hours, galunisertib 150 mg two times per day + durvalumab 1500 mg Q4W)	AUC ([1]; tau=24 hours, galunisertib 50 mg one time per day + durvalumab 1500 mg Q4W)	Cmax ([1]; galunisertib 50 mg one time per day + durvalumab 1500 mg Q4W)	Cmax ([1]; galunisertib 80 mg two times per day + durvalumab 1500 mg Q4W)	Cmax ([1]; galunisertib 150 mg two times per day + durvalumab 1500 mg Q4W)	Recommended phase II dose (RP2D) of galunisertib [2]	Anti-drug antibodies against durvalumab [3]
Cc1cccc(-c2nn3c(c2-c2ccnc4ccc(C(N)=O)cc24)CCC3)n1 [Galunisertib, galunisertib]	≤ 4 h	813 ng·h/mL	3150 ng·h/mL	6120 ng·h/mL	1630 ng·h/mL	424 ng/mL	612 ng/mL	1070 ng/mL	150 mg two times per day	–
durvalumab	–	–	–	–	–	–	–	–	–	No anti-drug antibodies against durvalumab were detected; also recorded: immunogenicity was not observed
